5HT1E antag = 5-HT1E (human) receptor antagonism | P28566 | AID 571 | inhibition, % at 6 µM | CHO 5-HT1E Ga15 NFAT-bla reporter, FRET, antagonist | 65,000 tested, 0.99% active;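 active means inhibition above a set limit, the mean inhibition across every tested compound plus 3 SD, cut at about 29% in these data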;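 further: signal is the 460 over 535 nm emission ratio of beta-lactamase substrate; 0% = agonist plus DMSO wells and 100% = wells without agonist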
5-HT1A blocker = 5-HT1a (human) receptor antagonism. AID 612. P08908. 62,000 tested, 0.68% active. CHO 5-HT1a Ga15 NFAT-bla reporter, antagonist mode. inhibition, % at 10 µM;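 active means inhibition above the mean of all tested compounds plus 3 SD, cut at about 43% in these data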;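 further: receptor stimulated by 5-CT agonist at 100 nM near EC80; beta-lactamase reporter measured by ratiometric fluorescence of a cleavable substrate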
Target sequence (P08908 whole entry, looked up): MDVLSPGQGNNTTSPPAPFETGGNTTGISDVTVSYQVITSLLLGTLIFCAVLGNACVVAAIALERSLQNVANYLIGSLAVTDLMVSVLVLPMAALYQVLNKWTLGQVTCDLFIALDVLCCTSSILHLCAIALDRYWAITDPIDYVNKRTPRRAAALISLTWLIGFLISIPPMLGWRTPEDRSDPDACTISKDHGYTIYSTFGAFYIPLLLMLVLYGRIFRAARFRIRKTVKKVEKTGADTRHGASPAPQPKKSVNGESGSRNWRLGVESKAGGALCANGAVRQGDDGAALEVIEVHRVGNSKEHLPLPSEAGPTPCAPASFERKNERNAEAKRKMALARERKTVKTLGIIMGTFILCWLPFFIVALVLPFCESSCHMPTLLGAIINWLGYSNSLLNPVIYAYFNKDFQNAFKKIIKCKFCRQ
HTR1E agonist = 5-HT1E (human) receptor agonism; P28566; AID 574; activation, % at 6 µM; CHO 5-HT1E Ga15 NFAT-bla reporter, FRET; 0% DMSO wells, 100% control agonist wells; 65,000 tested, 0.69% active;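 active means activation above a set limit, the screen-wide mean activation plus 3 SD, cut at about 8.5% in these data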;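 further: 100% = positive control agonist at 1 µM giving full maximal response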
S1P1 ag-PAM = activates or potentiates agonism at human S1P1 receptor; AID 449; activation, % at 9.5 µM; P21453; S1P1 CRE-bla cells, forskolin, beta-lactamase FRET, potentiator mode; S1P1 agonist co-added at EC20, 2 nM; 100% = saturating reference agonist, 0% = basal; 56,000 tested, 0.57% active;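 active means activation above a cutoff set at the mean activation of all tested compounds plus 3 SD, cut at about 54% in these data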;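 further: forskolin at 4 µM as EC80 and the EC20 agonist is SEW2871; 100% = SEW2871 at its EC100 plus forskolin at EC80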
S1P3 agonist = S1P3 (human) receptor agonism; Q99500; S1P3 NFAT-BLA reporter cells, FRET ratio; relative to 1 µM S1P, basal subtracted; activation, % at 4.5 µM; 60,000 tested, 0.1% active; AID 373;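 active means activation above the screen-wide mean plus 3 SD, cut at about 4.5% in these data, passing the limit was not always enough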
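Benchmarks: high control 1 µM S1P / System: stable CHO line with human S1P3, Gα16, NFAT-BLA reporter / Dosing: single compound concentration, 4.5 µM final / Timing: 4 h compound at 37 °C, 2 h substrate at RT / Measured by: FRET β-lactamase substrate fluorescence, excitation 405 nm, 460/535 nm emission ratio, background-subtracted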
5HT1a ag = 5-HT1a (human) receptor agonism | activation, % at 10 µM | P08908 | 65,000 tested, 0.56% active | CHO 5-HT1a Ga15 NFAT-bla reporter, FRET ratio; 0% basal, 100% maximal reference agonist;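 active means activation above the screen-wide mean activation plus 3 SD, cut at about 19% in these data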;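 further: 0% = DMSO wells and 100% = 5-CT at EC100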
Numbers without * were called inactive; x = no result shown. Shown are actives, neighbours in structure and some others; about 2.9% of the full set was active somewhere.

SMILES	5HT1E antag	5-HT1A blocker	HTR1E agonist	S1P1 ag-PAM	S1P3 agonist	5HT1a ag
CCOC(=O)c1[nH]c(C)c(C(=O)c2cc(F)ccc2F)c1C	56*	50*	0	-8	-1	-6
O=C(Nc1c(C(=O)N2CCOCC2)cnn1-c1ccccc1)c1ccco1	-4	-10	1	9	-1	-3
COc1ccc(N2CCN(c3oc(COc4ccc(Cl)cc4Cl)nc3C#N)CC2)cc1	-1	59*	0	2	0	-1
C/C(Cl)=C/Cn1c(N2CCCC2)nc2c1c(=O)n(C)c(=O)n2C	7	13	-1	-12	8.7*	-1
Cc1ccc(C)c(N2CCN(Cc3nnnn3C3CCCCC3)CC2)c1	-9	26	42*	-10	-1	2
COc1ccc(CC(=O)Nc2ccc(-c3noc(-c4cccc(OC)c4)n3)cc2)cc1	-2	-6	0	-2	0	0
COc1cc2c(cc1OC)/C(=C/C(=O)N1CCOCC1)NC(C)(C)C2	30*	0	0	-22	0	-1
CCCCSc1nc(N)c(C#N)c(-c2cccs2)c1C#N	32*	x	0	-4	-4	3
Cc1ccc2c(CSc3nc4ccccc4c(=O)n3CCCO)cc(=O)oc2c1	33*	16	0	-20	0	-1
Cc1csc(/C(=N\O)c2csc(C)n2)n1	-1	-1	0	-30	0	-2
CCOc1ncccc1C(=O)OCC(=O)NCCc1ccc(OC)cc1	1	2	1	-13	-1	1
CCNc1nc(C)c2cc(Br)c(=O)n(CC)c2n1	58*	42	-1	-35	-2	-1
CCc1nc(SCC(=O)Nc2nccs2)c2oc3ccccc3c2n1	38*	2	4	-60	0	1
CCOc1ccc(C(C)=O)cc1CSc1nnc(-c2cccs2)n1CC1CCCO1 (stereo not given)	0	28	0	5	0	1
CCN1CCN(c2ncc(C(=O)Nc3ccccc3C(=O)OC)c3ccccc23)CC1	6	0	17*	-4	0	1
Cn1cc(/C(Cc2ccccc2)=N\O)c2ccccc21	0	31	57*	11	-1	-5
c1cncc(-c2nc(Oc3ccc(-c4nnco4)cc3)c3c4c(sc3n2)CCCC4)c1	-5	-1	0	-14	-1	-1
c1ccc(-c2nc3cc(Oc4ccc5oc(-c6ccccn6)nc5c4)ccc3o2)nc1	-8	-9	0	-18	-1	2
Cc1ccnc(SCCn2c(N3CCOCC3)nc3c2c(=O)n(C)c(=O)n3C)n1	-7	-9	0	2	0	-4
CCOC(=O)c1c(NC(=O)c2cc(C3CC3)on2)sc2c1CCCC2	-3	-6	1	-3	2	-1
Cc1cc(=O)oc(C)c1C(=O)NCCNC(=O)c1c(C)cc(=O)oc1C	-11	x	39*	-14	-3	-1
COc1ccccc1-c1nc(-c2ccncc2)no1	-5	8	0	25	-1	-2
CC(C)CC(=O)N1CCN(Cc2cccc(F)c2)CC1	8	1	1	-10	-1	0
COc1ccc(OC)c(NS(=O)(=O)c2ccc(SC)cc2)c1	17	8	0	16	-1	-1
CCCn1c(C)cc(=O)c2cc(NC(=O)c3cnccn3)ccc21	6	18	0	-30	0	-1
SMILES	5HT1E antag	5-HT1A blocker	HTR1E agonist	S1P1 ag-PAM	S1P3 agonist	5HT1a ag
O=C(Nc1nc2c(s1)CCCC2)c1cc2n(n1)C(C(F)(F)F)CC(C1CC1)N2 (stereo not given)	8	-1	0	107*	0	-1
Cc1cc(C)cc(OCC(=O)Nc2cccc(-c3nnc(-c4ccco4)o3)c2)c1	-9	-12	0	x	0	20*
Cc1cccc2cc(C#N)c(SCC(=O)N3CC(=O)Nc4ccccc43)nc12	45*	40	0	-5	0	-2
CCn1nnc(-c2ccccc2NC(=O)c2cc(OC)c(OC)c(OC)c2)n1	31*	3	1	-47	0	1
OCCNc1nc(N2CCN(Cc3ccccc3)CC2)nc2ccccc12	-18	-16	-1	-16	0	-2
Cc1cc(-c2ccccc2)n2ncc(C#N)c2n1	3	2	0	-34	-1	0
CC(C)Cn1c(CN2CCN(c3ccccc3F)CC2)nc2c1c(=O)[nH]c(=O)n2C	-2	2	1	-16	-1	-1
COC(=O)c1ccc(CSc2nc(C)nc3sc(C)c(C)c23)o1	33*	50*	-1	7	0	-4
Cn1c(=O)c2c(nc(CN3CCN(C(=O)c4ccco4)CC3)n2Cc2ccc(Cl)cc2)n(C)c1=O	-2	-7	0	-8	0	1
Cc1ccc(S(=O)(=O)N2CC3(C)CN(S(=O)(=O)c4ccc(C)cc4)CC(C)(C2)C3O)cc1 (stereo not given)	0	-14	9.9*	-7	1	3
Cc1ccc(-c2cc(-c3ccc(C)o3)nc(N)c2C#N)cc1	-8	-4	1	-125	1	7
O=C(c1cnn(-c2nc3ccccc3s2)c1)c1ccccc1O	12	-7	0	-12	-1	21*
Cc1ccc(C(=O)OCc2cn3ccccc3n2)cc1	-5	4	0	7	0	101*
Cc1ccc(-c2cnc(N)n2C)cc1C	-6	11	38*	36	1	3
COc1cc2[nH]c3c(N4CCN(c5ccccn5)CC4)ncnc3c2cc1OC	24	-5	0	-19	-1	0
Cc1ccc(-n2c(SCC(=O)N3CCOCC3)nnc2-c2cccnc2)cc1C	-1	-4	44*	2	-1	3
Cc1nnc(NCc2ccncc2)c2ccccc12	-5	5	1	-8	-1	88*
c1ccc2c(c1)oc1c(N3CCN(Cc4ccc5c(c4)OCO5)CC3)ncnc12	-10	29	0	92*	-1	63*
CCCCN(C)Cc1c(C)[nH]c2ccc(OCC)cc2c1=O	-4	-15	0	-27	0	-3
Cc1cc(C)n(-c2nc(SCC(=O)NCC3CCCO3)c3c4c(sc3n2)CCCC4)n1 (stereo not given)	15	23	-1	-3	-2	-3
C=CCNc1nc2c(c(=O)n(C)c(=O)n2C)n1CC(=C)C	-5	-3	0	6	-1	1
